The values that follow come from ChEMBL document CHEMBL1134553 (J Med Chem, 2001).

One may read the IC50 as the concentration needed to halve the response being measured.

Monoamine transporters; serotonin & dopamine (Homo sapiens), sequence (P31645 whole entry, looked up): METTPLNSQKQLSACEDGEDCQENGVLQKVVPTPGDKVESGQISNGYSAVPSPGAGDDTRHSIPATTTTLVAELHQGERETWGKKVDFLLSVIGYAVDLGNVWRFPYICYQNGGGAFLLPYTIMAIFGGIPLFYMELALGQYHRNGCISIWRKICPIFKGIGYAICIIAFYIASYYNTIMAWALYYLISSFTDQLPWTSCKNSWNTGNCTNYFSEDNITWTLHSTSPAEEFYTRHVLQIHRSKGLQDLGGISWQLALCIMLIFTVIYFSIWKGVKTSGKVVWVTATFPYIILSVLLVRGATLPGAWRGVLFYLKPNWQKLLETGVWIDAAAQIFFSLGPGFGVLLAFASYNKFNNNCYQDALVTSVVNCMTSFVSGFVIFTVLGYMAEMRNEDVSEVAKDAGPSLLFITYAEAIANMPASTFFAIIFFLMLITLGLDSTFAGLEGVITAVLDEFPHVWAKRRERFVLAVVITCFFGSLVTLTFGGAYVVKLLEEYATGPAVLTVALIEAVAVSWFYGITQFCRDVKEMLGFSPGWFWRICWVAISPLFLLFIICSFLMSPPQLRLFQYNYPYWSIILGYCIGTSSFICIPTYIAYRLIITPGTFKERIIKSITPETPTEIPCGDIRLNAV
Monoamine transporters; serotonin & dopamine (Homo sapiens), sequence (Q01959 whole entry, looked up): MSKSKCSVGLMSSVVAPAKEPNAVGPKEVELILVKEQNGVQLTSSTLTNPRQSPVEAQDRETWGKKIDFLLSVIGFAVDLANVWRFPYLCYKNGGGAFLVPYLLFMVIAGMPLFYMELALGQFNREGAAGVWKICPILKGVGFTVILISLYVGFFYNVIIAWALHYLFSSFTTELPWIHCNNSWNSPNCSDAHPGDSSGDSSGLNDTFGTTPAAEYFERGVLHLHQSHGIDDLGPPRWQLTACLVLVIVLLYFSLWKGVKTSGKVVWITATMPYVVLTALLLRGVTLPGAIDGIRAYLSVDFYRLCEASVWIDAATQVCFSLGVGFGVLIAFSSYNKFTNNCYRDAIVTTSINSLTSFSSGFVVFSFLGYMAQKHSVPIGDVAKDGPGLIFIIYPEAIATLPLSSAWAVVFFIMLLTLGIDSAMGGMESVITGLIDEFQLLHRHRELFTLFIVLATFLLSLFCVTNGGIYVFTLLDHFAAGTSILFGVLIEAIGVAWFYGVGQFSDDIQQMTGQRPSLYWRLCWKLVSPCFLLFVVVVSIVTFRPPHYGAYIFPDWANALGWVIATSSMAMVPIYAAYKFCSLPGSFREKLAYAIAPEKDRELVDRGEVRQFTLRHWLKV

The first assay deals with T1, Sodium-dependent serotonin transporter (Homo sapiens, UniProt P31645). The assay can be described thus: Inhibition of [3H]-citalopram binding to the serotonin transporter in rhesus (Macaca mulatta) or cynomolgus monkey (Macaca fascicularis) caudate-putamen. It is filed as tissue-based, Cercopithecidae.
T1 sequence (P31645 whole entry): as the sequence (P31645 whole entry, looked up) above
Conditions: not given; call rule not given here
The procedure, abridged:
(§1)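 Caudate-putamen membranes homogenised in ice-cold 50 mM Tris·HCl (pH 7.4), spun at 38000g for 20 min, washed twice. Assay at 4 mg original wet tissue/mL with 1 nM [3H]citalopram in 50 mM Tris·HCl pH 7.4 plus 100 mM NaCl. Incubated 2 h at 0-4 °C, then filtered on polyethyleneimine-soaked GF/B and counted by scintillation. Nonspecific binding defined with 10 µM fluoxetine. IC50 by EBDA; triplicates, 2-3 brains.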
Take `COC(=O)[C@@H]1C2CC[C@H](C[C@@H]1c1ccccc1)N2C.Cl`: the IC50 result is on record as “Not Active”.

Another assay has as its target Monoamine transporters; serotonin & dopamine (Homo sapiens) (UniProt P31645+Q01959). The assay can be described thus: SERT/DAT ratio of the compound. The class given is protein assay.
Conditions: not given
As for `COC(=O)C1=C(c2ccc(F)cc2)CC2CCC1N2C` (configuration not stated), the Ratio worked out at 20.

On to `COC(=O)C1=C(c2ccc(F)cc2)CC2[C@@H](O)CC1N2C` (some centres not stated), for which the Ratio stood at 1.

For the molecule `COC(=O)[C@@H]1C(c2ccc(Cl)c(Cl)c2)C[C@H]2C[C@@H](O)C1N2C` (some centres not stated), the Ratio amounted to 1610.

For `COC(=O)C1C(c2ccc(Cl)c(Cl)c2)CC2C[C@@H](O)C1N2C` (stereo in doubt; 18a) [listing 1 of 2 here], the Ratio was found to be 1170.

For `COC(=O)C1=C(c2ccccc2)CC2CCC1N2C` (configuration not stated), the Ratio is 11.

For the molecule `COC(=O)C1C(c2ccc(F)cc2)CC2[C@@H](O)CC1N2C` (stereo in doubt; 17c) [listing 1 of 2 here], the Ratio is 8.

In the case of `COC(=O)C1C(c2ccc(Cl)c(Cl)c2)CC2C[C@@H](O)C1N2C` (stereo in doubt; 15a) [listing 1 of 2 here], the Ratio came out at 20.

For the molecule `COC(=O)C1C(c2ccc(Cl)c(Cl)c2)C[C@H]2C[C@@H](O)C1N2C` (some centres not stated), the Ratio came out at 50.

For `COC(=O)C1C(c2ccccc2)CC2[C@@H](O)CC1N2C` (stereo in doubt; 17d) [listing 1 of 2 here], the Ratio was > 3.

As for `COC(=O)C1C(c2ccc3ccccc3c2)CC2CCC1N2C` (stereo in doubt; 13b), the Ratio amounted to 5.

With `COC(=O)C1=C(c2ccccc2)CC2C[C@@H](O)C1N2C` (some centres not stated), the Ratio was determined as 1.

For `COC(=O)C1=C(c2ccc3ccccc3c2)CC2C[C@@H](O)C1N2C` (some centres not stated), the Ratio was found to be 15.

As to `COC(=O)C1C(c2ccc(Cl)c(Cl)c2)CC2[C@@H](O)CC1N2C` (stereo in doubt; 17a) [listing 1 of 2 here], the Ratio was 238.

With `COC(=O)C1=C(c2ccc3ccccc3c2)CC2CCC1N2C` (configuration not stated), the Ratio is 37.

For `COC(=O)C1=C(c2ccc(Cl)c(Cl)c2)CC2[C@@H](O)CC1N2C` (some centres not stated), the Ratio was found to be 60.

`COC(=O)[C@H]1C(c2ccc(Cl)c(Cl)c2)CC2C[C@@H](O)[C@H]1N2C` (stereo in doubt; (1R)-15a) [listing 1 of 2 here]: the Ratio came to 0.05.

Consider `COC(=O)C1C(c2ccc(F)cc2)CC2[C@@H](O)CC1N2C` (stereo in doubt; 14c) [listing 1 of 2 here], for which the Ratio is > 42.

Consider `COC(=O)C1C(c2ccc(F)cc2)CC2C[C@@H](O)C1N2C` (stereo in doubt; 15c) [listing 1 of 2 here], for which the Ratio was > 80.

As to `COC(=O)C1C(c2ccccc2)CC2C[C@@H](O)C1N2C` (stereo in doubt; 15d) [listing 1 of 2 here], the Ratio is > 43.

Consider `COC(=O)C1=C(c2ccccc2)CC2[C@@H](O)CC1N2C` (some centres not stated), for which the Ratio was 1.

Regarding `COC(=O)[C@H]1C(c2ccc(Cl)c(Cl)c2)CC2C[C@@H](O)[C@H]1N2C` (stereo in doubt; (1R)-18a) [listing 1 of 2 here], the Ratio was found to be 11.

Regarding `COC(=O)C1C(c2ccc3ccccc3c2)CC2CCC1N2C` (stereo in doubt; 16b), the Ratio turned out to be 10.

`COC(=O)C1C(c2ccc(Cl)c(Cl)c2)CC2[C@@H](O)CC1N2C` (stereo in doubt; 14a) [listing 1 of 2 here]: the Ratio was 55.

As to `COC(=O)C1=C(c2ccc3ccccc3c2)CC2[C@@H](O)CC1N2C` (some centres not stated), the Ratio turned out to be 1.

With `COC(=O)C1C(c2ccc(F)cc2)CC2C[C@@H](O)C1N2C` (stereo in doubt; 18c) [listing 1 of 2 here], the Ratio was > 120.

As to `COC(=O)C1C(c2ccc3ccccc3c2)CC2C[C@@H](O)C1N2C` (stereo in doubt; 18b) [listing 1 of 2 here], the Ratio turned out to be 34.

As for `COC(=O)C1C(c2ccc(Cl)c(Cl)c2)CC2CCC1N2C` (stereo in doubt; 16a), the Ratio was 73.

With `COC(=O)C1C(c2ccc(Cl)c(Cl)c2)CC2CCC1N2C` (stereo in doubt; 13a), the Ratio was 2.

As for `COC(=O)C1C(c2ccc3ccccc3c2)CC2[C@@H](O)CC1N2C` (stereo in doubt; 17b) [listing 1 of 2 here], the Ratio was found to be 6.

Turning to `COC(=O)C1=C(c2ccc(Cl)c(Cl)c2)CC2C[C@@H](O)C1N2C` (some centres not stated), the Ratio is > 300.

As to `COC(=O)C1=C(c2ccc(Cl)c(Cl)c2)CC2CCC1N2C` (configuration not stated), the Ratio was 747.

As for `COC(=O)C1C(c2ccccc2)CC2C[C@@H](O)C1N2C` (stereo in doubt; 18d) [listing 1 of 2 here], the Ratio was > 190.

With `COC(=O)C1C(c2ccc3ccccc3c2)CC2C[C@@H](O)C1N2C` (stereo in doubt; 15b) [listing 1 of 2 here], the Ratio was 4.

With `COC(=O)C1C(c2ccc3ccccc3c2)CC2[C@@H](O)CC1N2C` (stereo in doubt; 14b) [listing 1 of 2 here], the Ratio is 4.

Regarding `COC(=O)C1C(c2ccccc2)CC2[C@@H](O)CC1N2C` (stereo in doubt; 14d) [listing 1 of 2 here], the Ratio stood at 14.

For `COC(=O)C1=C(c2ccc(F)cc2)CC2C[C@@H](O)C1N2C` (some centres not stated), the Ratio stood at 1.

In the case of `COC(=O)C1=C(c2ccc(Cl)c(Cl)c2)CC2C[C@H](O)[C@H]1N2C`, the Ratio came out at 6.

Another assay has as its target T1, Sodium-dependent serotonin transporter. The assay can be described thus: Inhibition of [3H]citalopram binding to the serotonin transporter in rhesus (Macaca mulatta) or cynomolgus monkey (Macaca fascicularis) caudate-putamen. The class given is tissue-based, Cercopithecidae. Particulars: target entry is the homologue from another species. A digest of the protocol: as §1
`COC(=O)C1C(c2ccc(Cl)c(Cl)c2)CC2[C@@H](O)CC1N2C` (stereo in doubt; 14a) [listing 2 of 2 here]: the half-maximal inhibitory concentration (IC50) turned out to be 0.166 µM.

Take `COC(=O)C1=C(c2ccc(F)cc2)CC2[C@@H](O)CC1N2C` (some centres not stated): the IC50 is > 20 µM.

Turning to `COC(=O)[C@@H]1C(c2ccc(Cl)c(Cl)c2)C[C@H]2C[C@@H](O)C1N2C` (some centres not stated), the IC50 stood at 1.22 µM.

Turning to `COC(=O)C1C(c2ccccc2)CC2[C@@H](O)CC1N2C` (stereo in doubt; 34), the half-maximal inhibitory concentration (IC50) is > 20 µM.

Molecule `COC(=O)C1=C(c2ccccc2)CC2CCC1N2C` (configuration not stated) yielded an IC50 of 28.6 µM.

`COC(=O)[C@H]1[C@@H](c2ccc(F)cc2)C[C@H]2CC[C@H]1N2C` (stereo in doubt; 16c): the IC50 was 1.13 µM.

Regarding `COC(=O)C1C(c2ccc(Cl)c(Cl)c2)C[C@H]2C[C@@H](O)C1N2C` (some centres not stated), the IC50 turned out to be 0.015 µM.

On to `COC(=O)C1C(c2ccc(F)cc2)CC2C[C@@H](O)C1N2C` (stereo in doubt; 15c) [listing 2 of 2 here], for which the IC50 was > 10 µM.

The molecule `COC(=O)[C@H]1C(c2ccc(Cl)c(Cl)c2)CC2C[C@@H](O)[C@H]1N2C` (stereo in doubt; (1R)-15a) [listing 2 of 2 here] showed an IC50 of 0.139 µM.

With `COC(=O)C1=C(c2ccccc2)CC2C[C@@H](O)C1N2C` (some centres not stated), the IC50 was > 10 µM.

As for `COC(=O)C1C(c2ccc(Cl)c(Cl)c2)CC2C[C@@H](O)C1N2C` (stereo in doubt; 18a) [listing 2 of 2 here], the half-maximal inhibitory concentration (IC50) was 1.39 µM.

Consider `COC(=O)C1=C(c2ccc3ccccc3c2)CC2C[C@@H](O)C1N2C` (some centres not stated), for which the IC50 stood at 0.677 µM.

The molecule `COC(=O)C1C(c2ccc(Cl)c(Cl)c2)CC2[C@H](O)CC1N2C` (some centres not stated) registered an IC50 of 10.7 µM.

As to `COC(=O)C1C(c2ccc3ccccc3c2)CC2[C@@H](O)CC1N2C` (stereo in doubt; 17b) [listing 2 of 2 here], the IC50 is 0.18 µM.

In the case of `COC(=O)C1C(c2ccc(F)cc2)CC2[C@@H](O)CC1N2C` (stereo in doubt; 14c) [listing 2 of 2 here], the IC50 was > 20 µM.

On to `COC(=O)C1C(OC(c2ccc(F)cc2)c2ccc(F)cc2)CC2C[C@@H](O)C1N2C` (some centres not stated), for which the IC50 stood at 9.56 µM.

On to `COC(=O)C1=C(c2ccc(Cl)c(Cl)c2)CC2[C@@H](O)CC1N2C` (some centres not stated), for which the IC50 was 3.32 µM.

For the molecule `COC(=O)C1C(c2ccccc2)CC2C[C@@H](O)C1N2C` (stereo in doubt; 18d) [listing 2 of 2 here], the IC50 is > 100 µM.

For the molecule `COC(=O)C1C(c2ccccc2)CC2C[C@@H](O)C1N2C` (stereo in doubt; 15d) [listing 2 of 2 here], the IC50 was > 10 µM.

The molecule `COC(=O)C1C(c2ccc3ccccc3c2)CC2C[C@@H](O)C1N2C` (stereo in doubt; 15b) [listing 2 of 2 here] returned an IC50 of 0.00557 µM.

In the case of `COC(=O)C1=C(c2ccccc2)CC2[C@@H](O)CC1N2C` (some centres not stated), the IC50 was > 100 µM.

Take `COC(=O)[C@H]1C2C(=O)CC(C[C@H]1c1ccc(Cl)c(Cl)c1)N2C` (some centres not stated): the IC50 came out at 7.04 µM.

For `COC(=O)C1=C(c2ccc3ccccc3c2)CC2[C@@H](O)CC1N2C` (some centres not stated), the IC50 is 0.26 µM.

For the molecule `COC(=O)C1C(c2ccc(F)cc2)CC2[C@@H](O)CC1N2C` (stereo in doubt; 17c) [listing 2 of 2 here], the IC50 was 5.82 µM.

For `COC(=O)C1C(c2ccc(Cl)c(Cl)c2)CC2C[C@@H](O)C1N2C` (stereo in doubt; 15a) [listing 2 of 2 here], the IC50 came out at 0.0277 µM.

The molecule `COC(=O)C1C(c2ccc(Cl)c(Cl)c2)CC2C[C@@H](O)C1N2C` (stereo in doubt; 33) showed an IC50 of 0.533 µM.

For the molecule `COC(=O)C1C(c2ccccc2)CC2[C@@H](O)CC1N2C` (stereo in doubt; 17d) [listing 2 of 2 here], the IC50 is > 10 µM.

For the molecule `COC(=O)C1C(OC(c2ccc(F)cc2)c2ccc(F)cc2)CC2[C@@H](O)CC1N2C` (some centres not stated), the IC50 is 4.85 µM.

Turning to `COC(=O)C1C(c2ccc(Cl)c(Cl)c2)CC2[C@@H](O)CC1N2C` (stereo in doubt; 17a) [listing 2 of 2 here], the IC50 amounted to 1.45 µM.

Take `COC(=O)C1=C(c2ccc(Cl)c(Cl)c2)CC2C[C@@H](O)C1N2C` (some centres not stated): the IC50 was > 6 µM.

Turning to `COC(=O)C1=C(c2ccc(Cl)c(Cl)c2)C[C@H]2C[C@@H](O)C1N2C`, the IC50 was 5.37 µM.

Take `COC(=O)C1C(c2ccc(F)cc2)CC2C[C@@H](O)C1N2C` (stereo in doubt; 18c) [listing 2 of 2 here]: the IC50 was > 20 µM.

With `COC(=O)C1C(c2ccc3ccccc3c2)CC2[C@@H](O)CC1N2C` (stereo in doubt; 14b) [listing 2 of 2 here], the IC50 stood at 0.0342 µM.

`COC(=O)C1C(c2ccc3ccccc3c2)CC2C[C@@H](O)C1N2C` (stereo in doubt; 18b) [listing 2 of 2 here] returned an IC50 of 0.094 µM.

In the case of `COC(=O)C1C(c2ccccc2)CC2[C@@H](O)CC1N2C` (stereo in doubt; 14d) [listing 2 of 2 here], the IC50 came to 88 µM.

As to `COC(=O)[C@H]1C(c2ccc(Cl)c(Cl)c2)CC2C[C@@H](O)[C@H]1N2C` (stereo in doubt; (1R)-18a) [listing 2 of 2 here], the IC50 turned out to be 5.3 µM.

Consider `COC(=O)C1=C(c2ccc(F)cc2)CC2C[C@@H](O)C1N2C` (some centres not stated), for which the IC50 was > 10 µM.

Turning to `COC(=O)C1=C(c2ccc(Cl)c(Cl)c2)CC2C[C@H](O)[C@H]1N2C`, the half-inhibitory concentration (IC50) is 1.59 µM.

As for `COC(=O)C1C(c2ccc(Cl)c(Cl)c2)CC2C[C@H](O)C1N2C` (some centres not stated), the half-inhibitory concentration (IC50) worked out at 0.991 µM.
